Results reported in ChEMBL document CHEMBL4138089, “Novel Imidazo[4,5-c][1,2,6]thiadiazine 2,2-dioxides as antiproliferative trypanosoma cruzi drugs: Computational screening from neural network, synthesis and in vivo biological properties” (Eur J Med Chem, 2017).
Calls of active or inactive are those of the source. No cut-off for these calls is given here.

Columns and labels:
Trypanosoma cruzi [1] = test: Growth inhibition of Trypanosoma cruzi Tulahuen 2 epimastigotes at 25 uM after 5 days relative to control; assay type: functional; conditions: Tulahuen 2, 120 h, read-out: GI
Trypanosoma cruzi [2] = test: Antitrypanosomal activity against Trypanosoma cruzi Tulahuen 2 epimastigotes after 5 days; assay type: functional, organism-based; conditions: Tulahuen 2, 120 h
[3] = molecular target: Cruzipain (Trypanosoma cruzi) (UniProt P25779); test: Inhibition of Trypanosoma cruzi cruzipain at 100 uM using Bz-Pro-Phe-Arg-p-NA as a chromogenic substrate preincubated for 10 mins followed by substrate addition measured for 5 mins by spectrophotometer relative to control
Cruzipain (Trypanosoma cruzi), sequence (P25779 123-467 limits assumed): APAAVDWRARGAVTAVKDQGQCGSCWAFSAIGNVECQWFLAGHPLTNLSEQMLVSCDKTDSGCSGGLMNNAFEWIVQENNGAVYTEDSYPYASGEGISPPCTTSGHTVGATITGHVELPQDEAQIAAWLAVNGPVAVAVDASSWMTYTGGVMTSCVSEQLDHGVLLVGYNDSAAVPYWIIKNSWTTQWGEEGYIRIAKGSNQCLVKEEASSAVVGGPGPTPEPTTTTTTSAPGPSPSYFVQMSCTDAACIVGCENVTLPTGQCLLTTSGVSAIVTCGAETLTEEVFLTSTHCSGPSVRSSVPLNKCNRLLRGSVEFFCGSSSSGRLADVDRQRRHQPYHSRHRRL
In short: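 Cruzipain preincubated 10 min at ambient temperature in 50 mM Tris-HCl pH 7.6 with 10 mM mercaptoethanol and 25, 50 or 100 μM inhibitor (DMSO). Bz-Pro-Phe-Arg-p-NA then added at 150 μM final, A410 followed for 5 min. Controls carry the same DMSO level and define 100% activity.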

J774 = test: Cytotoxicity against mouse J774 cells assessed as reduction in cell viability after 48 hrs by MTT assay; assay type: cell-based; conditions: J774, 48 h
In short: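 J774 macrophages, 37°C, 5% CO2, 48 h with compounds in DMSO at 100, 200 and 400 μM. Viability from mitochondrial activity by MTT/formazan.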

Trypanosoma cruzi [4] = test: Growth inhibition of Trypanosoma cruzi clone CL B5 epimastigotes at 25 uM after 72 hrs by beta-galactosidase reporter gene assay relative to control; assay type: functional; conditions: clone CL B5, 72 h, read-out: GI
Trypanosoma cruzi [5] = test: Antitrypanosomal activity against Trypanosoma cruzi clone CL B5 epimastigotes at 25 uM after 72 hrs by beta-galactosidase reporter gene assay; assay type: functional, organism-based; conditions: clone CL B5, 72 h
L929 = test: Cytotoxicity against mouse NCTC-929 cells assessed as reduction in cell viability after 48 hrs by resazurin dye-based assay; conditions: L929, 48 h
In short: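 NCTC-929 fibroblasts, 15,000 cells/well in MEM, attached 3 h at 37°C/5% CO2, then compounds in fresh medium 48 h. Resazurin (2 mM stock in PBS, pH 7.0) added for 3 h more; fluorescence ex 535/em 590 nm. Growth and medium controls on each plate.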

[6] = Selectivity index, ratio of IC50 for mouse NCTC-929 cells to IC50 for Trypanosoma cruzi clone CL B5 epimastigotes; assay type: toxicity; conditions: read-out: Ratio IC50
[7] = Selectivity index, ratio of IC50 for mouse J774 cells to IC50 for Trypanosoma cruzi Tulahuen 2 epimastigotes; assay type: toxicity; conditions: J774 cells versus Trypanosoma cruzi Tulahuen 2 epimastigotes, read-out: Ratio IC50
Cruzipain = Cruzipain (Trypanosoma cruzi, UniProt P25779); test: Inhibition of Trypanosoma cruzi cruzipain using Bz-Pro-Phe-Arg-p-NA as a chromogenic substrate preincubated for 10 mins followed by substrate addition measured for 5 mins by spectrophotometry
Cruzipain, sequence (P25779 whole entry): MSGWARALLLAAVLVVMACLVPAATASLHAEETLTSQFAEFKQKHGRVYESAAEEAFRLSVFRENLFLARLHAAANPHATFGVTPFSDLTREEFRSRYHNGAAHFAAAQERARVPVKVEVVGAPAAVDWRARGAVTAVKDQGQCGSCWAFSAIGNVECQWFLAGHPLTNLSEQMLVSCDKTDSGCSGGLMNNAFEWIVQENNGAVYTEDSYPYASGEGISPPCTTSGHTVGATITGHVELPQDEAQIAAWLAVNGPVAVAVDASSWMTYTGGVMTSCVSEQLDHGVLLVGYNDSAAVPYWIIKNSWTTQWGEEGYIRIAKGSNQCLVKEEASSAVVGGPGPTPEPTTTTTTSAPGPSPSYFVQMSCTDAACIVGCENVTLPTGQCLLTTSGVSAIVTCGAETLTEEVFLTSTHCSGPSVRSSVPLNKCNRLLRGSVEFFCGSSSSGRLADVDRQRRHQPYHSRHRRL
In short: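 Cruzipain preincubated 10 min at ambient temperature in 50 mM Tris-HCl pH 7.6 with 10 mM mercaptoethanol and 25, 50 or 100 μM inhibitor (DMSO). Controls carry the same DMSO level and define 100% activity.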

Salmonella typhimurium [8] = test: Genotoxicity in Salmonella typhimurium TA98 up to 500 ug/plate in presence of mouse liver S9 fraction by Ames test; assay type: toxicity, organism-based; conditions: salmonella enterica subsp. enterica serovar typhimurium
In short: (§1)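 TA98 by direct plate incorporation on minimal glucose agar with Vogel-Bonner E; toxicity to the strain checked first. Compounds in DMSO, in triplicate, top dose 500 µg/plate; ± Aroclor-induced mouse liver S9 (500 µL). Positive controls 4-nitro-o-phenylenediamine 20.0 µg/plate (no S9), 2-aminofluorene 10.0 µg/plate (S9); DMSO negative. Manual revertant counts, mean of two experiments ±SD; mutagenic if ≥2× negative control at two consecutive doses.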

Salmonella typhimurium [9] = test: Genotoxicity in Salmonella typhimurium TA98 up to 500 ug/plate in absence of mouse liver S9 fraction by Ames test; assay type: toxicity, organism-based; conditions: salmonella enterica subsp. enterica serovar typhimurium; in short: as §1
Mus musculus = test: Antitrypanosomal activity against bloodstream forms of Trypanosoma cruzi Y infected in NMRI mouse assessed as decrease in number of blood trypomastigotes at 100 mg/kg, po administerd for 5 consecutive days starting from day 5 post infection measured from 4th day of treatment; assay type: functional, organism-based
Trypanosoma cruzi [10] = test: Antitrypanosomal activity against bloodstream forms of Trypanosoma cruzi Y infected in NMRI mouse assessed as mouse survival at 100 mg/kg, po administerd for 5 consecutive days starting from day 5 post infection; conditions: 720 h
Trypanosoma cruzi [11] = test: Growth inhibition of Trypanosoma cruzi clone CL B5 amastigotes harboring lacZ derived from infected mouse NCTC-929 cells at 25 uM after 7 days by beta-galactosidase reporter gene assay relative to control; assay type: functional; conditions: clone CL B5, NCTC-929, 168 h, read-out: GI
In short: (§2)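 NCTC-929 fibroblasts seeded 10,000 cells/well in MEM, attached 2-3 h at 37°C, 5% CO2, then infected with NCTC-929-derived CL-B5 lacZ trypomastigotes (1:6 cells:parasites) for 24 h at 33°C. Washed in PBS, drug in DMSO added in fresh medium, 7 days at 33°C. CPRG (400 µM, pH 7.4, 3% Triton X-100) added, 3 h at 37°C, A595. PGIa computed against infected untreated wells after subtracting uninfected-cell background. IC50a derived from PGIa.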

Trypanosoma cruzi [12] = test: Antitrypanosomal activity against Trypanosoma cruzi clone CL B5 amastigotes harboring lacZ infected in mouse NCTC-929 cells after 7 days by beta-galactosidase reporter gene assay; assay type: functional, organism-based; conditions: clone CL B5, NCTC-929, 168 h; in short: as §2

| IC50 (Trypanosoma cruzi [2]) | Structure (SMILES) | inhibition of growth at 25 µM (Trypanosoma cruzi [1]) | inhibition of growth at 25 µM (Trypanosoma cruzi [4]) | selectivity ratio [7] | other results |
| --- | --- | --- | --- | --- | --- |
| 26.2 µM | CN1c2nc(-c3ccsc3)[nH]c2C(N)=NS1(=O)=O | 46.3% |  |  |  |
| 11.5 µM | NC1=NS(=O)(=O)Nc2nc(CCc3ccccc3)[nH]c21 | 73.6% | 51.1% | > 34.8 | inhibition [3]: 39%; IC50 (J774): > 400 µM; IC50 (Trypanosoma cruzi [5]): 17.5 µM; IC50 (L929): > 256 µM; selectivity ratio [6]: > 14.6 |
| > 25 µM | NC1=NS(=O)(=O)N(Cc2ccc(Cl)cc2)c2nc(C3CCCCC3)[nH]c21 | 0% |  |  |  |
| 22.2 µM | NC1=NS(=O)(=O)Nc2nc(-c3ccsc3)[nH]c21 | 51.3% |  |  |  |
| 28.5 µM | CN(C)c1ccc(-c2nc3c([nH]2)C(N)=NS(=O)(=O)N3)cc1 | 42.8% |  |  |  |
| 20.3 µM | NC1=NS(=O)(=O)Nc2nc(C3CCOC3)[nH]c21 (stereo unspecified) | 56.4% |  |  |  |
| 20.2 µM | NC1=NS(=O)(=O)Nc2nc(-c3ccccc3F)[nH]c21 | 57.8% |  |  |  |
| 12.7 to 16.2 µM | NC1=NS(=O)(=O)Nc2nc(Cc3ccccc3)[nH]c21 | 59.7% | 17.7% | > 31 | IC50 (Cruzipain): 23 µM; Activity (Salmonella typhimurium [8]): Non-Toxic; IC50 (Trypanosoma cruzi [5]): > 25 µM; Activity (Salmonella typhimurium [9]): Non-Toxic |
| > 25 µM | NC1=NS(=O)(=O)Nc2[nH]c(-c3ccccc3)nc21 | 39.6% |  |  |  |
|  | O=C(Cn1ccnc1[N+](=O)[O-])NCc1ccccc1 [BENZNIDAZOLE] |  | 49% |  | IC50 (L929): > 256 µM; selectivity ratio [6]: > 9.4; inhibition of growth at 25 µM (Trypanosoma cruzi [11]): 100%; IC50 (Trypanosoma cruzi [12]): 0.8 µM |
| 16.7 µM | CN1c2nc(-c3ccccc3)[nH]c2C(N)=NS1(=O)=O | 58% | 11.3% | 7.7 | inhibition [3]: 27.4%; IC50 (J774): 128 µM; Activity (Salmonella typhimurium [8]): Non-Toxic; IC50 (Trypanosoma cruzi [5]): > 25 µM; Activity (Salmonella typhimurium [9]): Non-Toxic |
| > 25 µM | NC1=NS(=O)(=O)Nc2nc(-c3ccc([N+](=O)[O-])o3)[nH]c21 | 31.3% |  |  |  |
| 28.5 µM | CCc1nc2c([nH]1)C(N)=NS(=O)(=O)N2 | 43% |  |  |  |
| > 25 µM | NC1=NS(=O)(=O)Nc2nc(-c3cccnc3)[nH]c21 | 37.5% |  |  |  |
| > 25 µM | Cc1nc2c([nH]1)C(N)=NS(=O)(=O)N2 | 38.7% |  |  |  |
| 7 µM | NC1=NS(=O)(=O)N(Cc2ccc(Cl)cc2)c2nc(-c3ccccc3F)[nH]c21 | 86.3% | 42.1% | < 14.2 | IC50 (Cruzipain): 86 µM; IC50 (J774): < 100 µM; IC50 (Trypanosoma cruzi [5]): > 25 µM |
|  | CC1CS(=O)(=O)CCN1/N=C/c1ccc([N+](=O)[O-])o1 (stereo unspecified) [NIFURTIMOX] |  | 82.2% | 41 | IC50 (L929): > 256 µM; selectivity ratio [6]: > 71.1; inhibition of growth at 25 µM (Trypanosoma cruzi [11]): 100%; IC50 (Trypanosoma cruzi [12]): < 0.5 µM |
| 28.9 µM | NC1=NS(=O)(=O)Nc2nc(C3CCCC3)[nH]c21 | 42.2% |  |  |  |
| 29.5 µM | NC1=NS(=O)(=O)N(Cc2ccccc2)c2nc(-c3ccccc3)[nH]c21 | 41.6% |  |  |  |
| 28.7 µM | NC1=NS(=O)(=O)N(Cc2ccccc2)c2nc(C3CCCCC3)n(Cc3ccccc3)c21 | 45.7% |  |  |  |

| Structure (SMILES) | IC50 (Trypanosoma cruzi [2]) | inhibition of growth at 25 µM (Trypanosoma cruzi [1]) | inhibition of growth at 25 µM (Trypanosoma cruzi [4]) | selectivity ratio [7] | other results |
| --- | --- | --- | --- | --- | --- |
| NC1=NS(=O)(=O)N(Cc2ccccc2)c2nc(-c3ccccc3)n(Cc3ccccc3)c21 | 4.5 µM | 100% | 60.8% | 22 | IC50 (Cruzipain): 81 µM; IC50 (J774): 100 µM; Activity (Salmonella typhimurium [8]): Non-Toxic; Activity (Mus musculus): Active; IC50 (Trypanosoma cruzi [5]): 3.6 µM; IC50 (L929): < 64 µM; selectivity ratio [6]: < 17.8; survival at 100 mg/kg (Trypanosoma cruzi [10]): 87.5%; inhibition of growth at 25 µM (Trypanosoma cruzi [11]): 90.2%; Activity (Salmonella typhimurium [9]): Non-Toxic |
| NC1=NS(=O)(=O)Nc2nc(C3CCCCC3)[nH]c21 | 12.7 to 16.2 µM | 72.3% | 54.8% | > 25 | IC50 (Cruzipain): 12 µM; Activity (Mus musculus): inactive; IC50 (Trypanosoma cruzi [5]): 2.5 µM; IC50 (L929): > 256 µM; selectivity ratio [6]: > 102; inhibition of growth at 25 µM (Trypanosoma cruzi [11]): 0% |
